Most compounds without a hit are left out; they make up all but 2.4% or so of the library.
Neddylation inh: inhibitors of human cullin neddylation | inhibition, % at 25 µM | 0.58% of 360,000 active | AID 651699 | TR-FRET cullin neddylation, biochemical; in the data active = inhibition above about 36%
PREPL inh: inhibits the human prolyl oligopeptidase-like enzyme | inhibition, % at 5.96 µM | recombinant PREPL, fluorescence polarization activity-based probe | 0.68% of 320,000 active
Rpn11 block: inhibitors of human proteasome Rpn11; human 26S proteasome, Ub4-pepOG fluorescence polarization; 20S core pre-blocked with epoxomicin; inhibition, % at 20 µM; 0.59% of 360,000 active;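 active = inhibition at 20 µM, scaled to each plate's controls, above about 33%, limit read from the data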
Target sequence (O00487 whole entry, looked up): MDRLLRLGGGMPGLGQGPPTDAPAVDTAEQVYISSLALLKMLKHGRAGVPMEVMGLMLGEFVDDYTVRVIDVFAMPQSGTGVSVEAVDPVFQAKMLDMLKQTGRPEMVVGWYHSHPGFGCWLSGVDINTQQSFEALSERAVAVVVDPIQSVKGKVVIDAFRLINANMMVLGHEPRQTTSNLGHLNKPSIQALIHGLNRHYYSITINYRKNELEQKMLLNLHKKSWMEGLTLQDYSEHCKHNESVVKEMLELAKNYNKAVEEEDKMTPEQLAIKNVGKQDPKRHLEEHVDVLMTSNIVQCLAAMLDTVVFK
CSN deneddyl inh: CSN deneddylation inhibition. AID 651999. 0.38% of 360,000 active. Purified CSN, SCF-Nedd8-OG deneddylation, fluorescence polarization. inhibition, % at 12.5 µM. Q92905;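 active = pattern-corrected inhibition above about 35%, with an unprinted fluorescence ratio check between 0.5 and 1.5, limit read from the data, passing the limit was not always enough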
Target sequence (Q92905 whole entry, looked up, one chain of several): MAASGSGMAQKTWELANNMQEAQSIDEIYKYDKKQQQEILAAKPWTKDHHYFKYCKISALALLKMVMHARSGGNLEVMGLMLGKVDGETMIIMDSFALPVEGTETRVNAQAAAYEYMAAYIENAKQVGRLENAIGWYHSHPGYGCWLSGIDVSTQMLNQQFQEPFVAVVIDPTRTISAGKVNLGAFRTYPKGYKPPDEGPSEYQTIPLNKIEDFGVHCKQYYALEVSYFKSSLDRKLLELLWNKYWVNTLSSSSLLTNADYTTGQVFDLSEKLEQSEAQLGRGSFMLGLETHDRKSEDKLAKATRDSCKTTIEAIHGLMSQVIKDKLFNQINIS
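test system = HEK293T-derived human Csn5 enzyme | amount = 0.24 nM Csn5 enzyme, final concentration | medium = Tris/NaCl/DTT buffer, pH 7.5 | schedule = 90 min reaction at room temperature | signal = FP | evaluation = inhibition of Csn5 cleavage, % | compound dosing = single dose of 12.5 µM compound with 0.25% DMSO | probe or stimulus = 10 nM SCFSkp2-Nedd8OG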
HNF4A DNA FP: change in binding of human HNF4 alpha to DNA; P41235; HNF4a-FITC DNA binding, fluorescence polarization, 1 h; activity change, % at 10 µM; 0.3% of 360,000 active; AID 1224865; in the data active = activity change above about 30%, passing the limit was not always enough
Tb MetRS inh: blocks T. brucei methionyl-tRNA synthetase activity. purified T. brucei MetRS, ATP depletion, Kinase-Glo luminescence. inhibition, % at 11.9 µM. 0.4% of 360,000 active;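 active = inhibition above a per-plate cutoff of the control wells' mean inhibition plus 3 SD, cut at about 5.5% in these data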
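System: purified T. brucei MetRS enzyme / Detection: Kinase-Glo luciferase luminescence reporting remaining unconsumed ATP / Medium: HEPES buffer with MgCl2, KCl, DTT, spermine, BSA, pyrophosphatase / Replication: singlicate, one well per compound / Evaluation: percent inhibition relative to median high and low control wells / Schedule: 2 h aminoacylation at 25 °C after 15 min preincubation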
PREPL confirm: confirmation of human PREPL enzyme inhibitors | shares compounds with PREPL inh | recombinant PREPL, fluorescence polarization activity probe | 67% of 2,000 active | inhibition, % at 5.96 µM
A number is an active result; i = inactive; nt = no result shown. Cut-off read from the data, not from the text of the source, unless noted: active = inhibition above about 43%; inactive = the rest.

SMILES | Neddylation inh | PREPL inh | Rpn11 block | CSN deneddyl inh | HNF4A DNA FP | Tb MetRS inh | PREPL confirm
N#CC12COC3(CCCCC3C1(C#N)C#N)OC2=N (centres undefined) | 45 | i | i | i | i | i | nt
Cc1ccc(-n2nc(C(=O)NN)c(C)c(C#N)c2=O)cc1Cl | i | 65.8 | i | i | i | i | i
CNC(=O)C1CC(=O)N(c2ccc(OCC(=O)Nc3ccc(F)cc3)cc2)C1 (centres undefined) | i | nt | i | i | i | i | nt
CCCc1cc(=O)[nH]c(SCC(=O)Nc2cc(S(=O)(=O)N3CCCCC3)ccc2Cl)n1 | i | nt | i | i | i | i | nt
CN(CC(=O)N1CCN(Cc2ccccc2)CC1)C(=O)Cc1ccc(Cl)c(Cl)c1 | i | 45.7 | i | i | i | i | i
Cc1ccc(CN2C(=O)N/C(=C\c3ccc(N4CCOCC4)cc3)C2=O)cc1 | i | 71 | i | i | i | i | nt
O=C1OCCC1=COCCCCCOC=C1CCOC1=O | i | nt | i | i | i | i | nt
CCCCCCn1cc(C(=O)O)c(=O)c2cc(F)c(N3CCN(C)CC3)cc21 | 44.8 | i | i | i | i | i | nt
CCOc1ccc2c(c1)S/C(=C\c1cccs1)C(=O)N2 | i | i | i | 40 | i | i | nt
CN(C)c1ccc(C(O)P(=O)(OCc2ccccc2)c2ccc(N(C)C)cc2)cc1 (centres undefined) | i | 51 | i | i | i | i | 53
Cc1ccc(-c2csc3nc[nH]c(=O)c23)cc1 | i | i | i | i | i | i | nt
Cn1cccc1/C=C1\SC(=Nc2ccccc2)NC1=O | i | i | i | i | i | i | nt
Cc1ccc(C2CC(c3cccc(Cl)c3)n3nc(N)nc3N2)cc1 (centres undefined) | i | 51 | i | i | i | i | 51
CCCCNC(=O)c1nc(C2CCNCC2)oc1-c1cccc(C(F)(F)F)c1 | i | nt | nt | i | i | i | nt
CCN(CC)CCNc1ccc(CO)c2sc3ccccc3c(=O)c12 | i | 45 | i | i | i | i | 58
COc1ccc(C2CC(c3cccc(OC)c3)n3nc(N)nc3N2)cc1 (centres undefined) | i | 46 | i | i | i | i | 52
COc1ccc(C=NNc2ccc(S(=O)(=O)Nc3ccccc3C(=O)O)cc2[N+](=O)[O-])c(OC)c1 | i | 51 | i | i | i | i | 49
CS(=O)(=O)Nc1cccc(NC(=O)C2Cc3c(-c4ccccc4)ccnc3O2)c1 (centres undefined) | i | nt | i | i | i | i | nt
Cn1c(SCC(=O)N2CCCC2)nnc1-c1ccc(S(=O)(=O)N2CCCC2)cc1 | i | i | i | i | i | i | nt
CC1(C)CCC[C@]2(C)C(CS(=O)c3ccccc3)=C(C=O)CC[C@@H]12 (some centres undefined) | i | i | i | i | i | i | nt
CCCCC(CC)C(=O)Nc1cc(C(=O)NCCC)ccc1N1CCC2(CC1)CC(c1ccccc1)=NO2 (centres undefined) | i | 50 | i | i | i | i | 55
Cc1cc(/C=C2/C(=O)N(C)C(=S)N2C)ccc1N1CCCC1 | i | i | nt | i | i | i | nt
Clc1cccc(Cl)c1Cn1ccc(C2CC2)n1 | i | i | i | i | i | i | nt
COc1cccc(C2=CC(c3ccc(N(C)C)cc3)n3nnnc3N2)c1 (centres undefined) | i | 70 | i | i | i | i | 54
COC(=O)c1ccc(OC(=O)CCN2C(=O)C3CCCCC3C2=O)cc1 (centres undefined) | i | 44 | i | i | i | i | nt
SMILES | Neddylation inh | PREPL inh | Rpn11 block | CSN deneddyl inh | HNF4A DNA FP | Tb MetRS inh | PREPL confirm
N#CC(=Cc1ccncc1)c1ccccc1 | i | nt | i | i | i | i | nt
N#C/C(=C\c1cn(CCOc2ccccc2F)c2ccccc12)C(=O)NCc1cccs1 | i | i | i | i | i | i | nt
Cc1cccc(NC(=O)CN2C(=O)N/C(=C/c3ccc(C)s3)C2=O)c1 | i | i | nt | i | 60 | i | nt
Clc1ccc2nc(-c3ccccn3)c(Nc3ccc4c(c3)OCO4)n2c1 | i | 67.0 | i | i | i | i | 54.2
O=S1(=O)N=C(N(CCO)/N=C/c2ccc(Cl)cc2)c2ccccc21 | 47 | i | i | i | i | i | nt
CC(C)C[C@@H](CN1CCCC1CN1C(=S)NC[C@@H]1Cc1ccccc1)N1C[C@H](Cc2ccccc2)N(CCc2ccccc2)C1=S (some centres undefined) | i | nt | nt | i | i | i | nt
O=C1Nc2ccccc2N(O)N1c1ccc(Cl)cc1 | i | i | i | i | i | i | nt
CC(=O)Nc1ccc(S(=O)(=O)NC2=C(N3CCN(c4ccc(F)cc4)CC3)C(=O)c3ccccc3C2=O)cc1 | i | 59 | i | i | i | i | 74
COc1ccc(S(=O)(=O)N2CCOCC2)cc1NC(=O)c1c(C)noc1C | i | nt | i | i | i | i | nt
CCOc1ccc(OCC)c(NC(=O)CN2CCN(c3cc(C)ccc3C)CC2)c1 | i | 50 | i | i | i | i | i
COc1cccc(C(=O)N2CCC2(C)C(=O)NC(C)C)c1 (centres undefined) | i | nt | i | i | i | i | nt
CCOC(=O)C1(C)CCCN(C(=O)c2ccc(OC)cc2OC)C1 (centres undefined) | i | nt | i | i | i | i | nt
COc1ccccc1C(=O)C1CCCN(C(=O)c2cccc(Cn3cccn3)c2)C1 (centres undefined) | i | i | i | i | i | i | nt
CCOC(=O)C1CCCN(C(=O)c2cc3cc(OC)c(OC)cc3[nH]2)C1 (centres undefined) | 43 | nt | i | i | i | i | nt
COc1ccc(N2CCN(C(=O)C(=O)c3c[nH]c4ccccc34)CC2)cc1 | i | i | i | i | i | i | nt
COc1ccc(NS(=O)(=O)c2ccc(N/N=C(\C)c3ccncc3)c([N+](=O)[O-])c2)cc1 | i | 58 | i | i | i | i | 49
COc1cccc(C2CC(c3ccccc3)Nc3nc(N)nn32)c1 (centres undefined) | i | i | i | i | i | i | nt
O=C(COC(=O)c1ccc(C(F)(F)F)cc1)Nc1cccc(S(=O)(=O)NC2=NCCCCC2)c1 | i | 46 | i | i | i | i | i
FC(F)(F)c1ccccc1Cc1c(-c2cccc(Cl)c2)nc2ccc(Cl)cn12 | i | nt | i | i | i | i | nt
COc1cc2nc(N3CCN(c4cc(C)ccc4C)CC3)nc(N)c2cc1OC | i | i | i | i | i | i | nt
